# Reference: ChEMBL document CHEMBL1149038 (J Nat Prod, 1994)
# pEC50, pIC50: −log10 of the molar value.
# Legend:
# [1] = Therapeutic index, IC50 for human H9 cells to EC50 for HIV1 3B; type: cell-based; settings: read-out: Ratio IC50/EC50
# H9 = assay: Cytotoxicity against human H9 cells after 3 days; type: cell-based; settings: H9, 72 h
# Procedure, shortened: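 Uninfected H9 lymphocytes cultured with an equal volume of compound dilution for 3 days at 37°. Cell density then counted; IC50 = concentration inhibiting lymphocyte growth by 50%.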
# [2] = system: Human immunodeficiency virus 1; assay: Antiviral activity against HIV1 3B in human H9 cells assessed as inhibition of viral replication after 3 days by p24 antigen capture assay; type: functional, organism-based; settings: Human immunodeficiency virus 1, 3B, H9, 72 h
# Procedure, shortened: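 H9 lymphocytes (1 × 10^7 cells/ml) exposed to HIV-1 IIIB for 1 h at 37°, washed free of unadsorbed virus, resuspended at […] and mixed with an equal volume of compound dilution; 3 days at 37°. Infection read by p24 antigen capture, at four concentrations relative to infected untreated cultures; EC50 = concentration inhibiting replication by 50%.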
# [3] = target: Protein kinase C beta type (Homo sapiens, UniProt P05771); assay: Inhibition of PKC beta2
# Sequence of Protein kinase C beta type (P05771 whole entry): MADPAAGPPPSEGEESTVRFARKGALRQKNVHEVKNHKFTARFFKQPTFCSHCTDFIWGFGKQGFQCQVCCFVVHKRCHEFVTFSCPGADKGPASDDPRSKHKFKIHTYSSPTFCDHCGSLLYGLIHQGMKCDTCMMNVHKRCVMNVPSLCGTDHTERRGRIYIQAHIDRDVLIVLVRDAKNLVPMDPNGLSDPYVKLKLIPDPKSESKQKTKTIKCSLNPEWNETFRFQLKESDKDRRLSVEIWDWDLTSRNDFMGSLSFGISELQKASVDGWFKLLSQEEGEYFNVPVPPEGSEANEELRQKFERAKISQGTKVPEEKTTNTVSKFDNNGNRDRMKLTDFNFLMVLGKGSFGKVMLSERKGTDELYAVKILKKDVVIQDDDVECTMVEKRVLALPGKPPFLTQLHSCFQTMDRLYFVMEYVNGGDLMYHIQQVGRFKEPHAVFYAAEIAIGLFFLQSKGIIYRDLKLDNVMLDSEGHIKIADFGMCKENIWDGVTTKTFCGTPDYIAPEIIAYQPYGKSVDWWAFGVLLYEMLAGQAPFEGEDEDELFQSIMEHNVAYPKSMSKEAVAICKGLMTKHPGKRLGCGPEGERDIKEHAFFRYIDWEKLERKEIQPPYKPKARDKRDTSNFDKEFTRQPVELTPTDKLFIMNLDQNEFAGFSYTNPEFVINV
# Procedure, shortened: (§1)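 Purified PKC isoenzyme (20 ng) starts the reaction. Mix: phosphatidylserine 40 µg/ml/diacylglycerol 1.76 µg/ml vesicles, 20 mM HEPES pH 7.5, 10 mM MgCl2, 200 µg/ml histone substrate, 100 µM CaCl2, 47.5 µM EGTA, 20 µM [32P]ATP; compounds in DMSO. 10 min at 30°, stopped with cold TCA plus BSA, precipitate filtered and scintillation-counted.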
# [4] = target: T1, Protein kinase C epsilon type (Homo sapiens, UniProt Q02156); assay: Inhibition of PKC epsilon; procedure, shortened: as §1
# T1 sequence (Q02156 whole entry): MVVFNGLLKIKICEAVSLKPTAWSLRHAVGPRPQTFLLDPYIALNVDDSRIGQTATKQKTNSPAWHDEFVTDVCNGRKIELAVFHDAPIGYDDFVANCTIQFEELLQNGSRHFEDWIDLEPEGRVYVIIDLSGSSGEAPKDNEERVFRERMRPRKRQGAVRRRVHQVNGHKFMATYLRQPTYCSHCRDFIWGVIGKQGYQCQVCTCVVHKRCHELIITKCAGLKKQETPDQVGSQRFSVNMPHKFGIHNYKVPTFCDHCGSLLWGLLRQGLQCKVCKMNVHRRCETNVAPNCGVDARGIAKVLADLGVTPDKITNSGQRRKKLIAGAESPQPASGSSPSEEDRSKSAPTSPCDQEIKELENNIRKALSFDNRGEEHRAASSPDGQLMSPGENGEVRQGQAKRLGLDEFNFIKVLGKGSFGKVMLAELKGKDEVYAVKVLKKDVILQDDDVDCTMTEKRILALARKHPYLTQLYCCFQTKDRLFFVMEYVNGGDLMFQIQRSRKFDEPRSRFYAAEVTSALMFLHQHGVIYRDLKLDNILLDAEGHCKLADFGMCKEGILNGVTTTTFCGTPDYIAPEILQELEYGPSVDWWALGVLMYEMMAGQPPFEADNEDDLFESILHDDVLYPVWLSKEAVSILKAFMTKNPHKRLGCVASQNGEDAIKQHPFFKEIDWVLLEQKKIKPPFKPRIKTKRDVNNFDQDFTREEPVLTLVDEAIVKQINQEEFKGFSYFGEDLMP
# [5] = target: Protein kinase C delta type (Homo sapiens, UniProt Q05655); assay: Inhibition of PKC delta; procedure, shortened: as §1
# Sequence of Protein kinase C delta type (Q05655 whole entry): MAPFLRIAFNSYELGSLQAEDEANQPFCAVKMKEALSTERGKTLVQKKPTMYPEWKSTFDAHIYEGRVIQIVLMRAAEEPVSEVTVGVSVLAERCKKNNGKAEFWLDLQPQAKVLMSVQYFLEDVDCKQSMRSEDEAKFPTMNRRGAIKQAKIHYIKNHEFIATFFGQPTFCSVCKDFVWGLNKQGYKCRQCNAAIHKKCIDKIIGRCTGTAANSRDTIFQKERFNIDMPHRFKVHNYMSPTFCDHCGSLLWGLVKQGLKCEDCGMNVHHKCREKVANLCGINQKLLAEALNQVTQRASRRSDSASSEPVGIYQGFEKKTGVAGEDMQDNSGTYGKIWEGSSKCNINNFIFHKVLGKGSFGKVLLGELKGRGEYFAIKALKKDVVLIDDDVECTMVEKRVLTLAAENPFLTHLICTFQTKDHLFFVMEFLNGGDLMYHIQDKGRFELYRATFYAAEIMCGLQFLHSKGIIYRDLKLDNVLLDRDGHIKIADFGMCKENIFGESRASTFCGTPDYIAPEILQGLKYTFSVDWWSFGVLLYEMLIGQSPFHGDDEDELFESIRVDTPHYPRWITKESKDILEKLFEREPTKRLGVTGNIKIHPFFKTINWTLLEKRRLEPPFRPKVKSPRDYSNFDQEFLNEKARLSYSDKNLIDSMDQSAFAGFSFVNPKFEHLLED
# [6] = target: Protein kinase C gamma type (Homo sapiens, UniProt P05129); assay: Inhibition of PKC gamma; procedure, shortened: as §1
SMILES,selectivity ratio [1],pIC50 (H9),pEC50 [2],pIC50 [3],pIC50 [4],pIC50 [5],pIC50 [6]
C=C(C)[C@@H]1CC[C@]2(C(=O)O)CC[C@]3(C)[C@H](CC[C@@H]4[C@@]5(C)CC[C@H](OC(C)=O)C(C)(C)[C@@H]5CC[C@]43C)[C@@H]12,0.8,4.70,4.60,< 3.82,< 3.82,–,–
C=C(C)[C@@H]1CC[C@]2(C(=O)O)CC[C@]3(C)[C@H](CC[C@@H]4[C@@]5(C)CC[C@H](OC(=O)CCC(=O)O)C(C)(C)[C@@H]5CC[C@]43C)[C@@H]12,4,4.80,5.40,< 3.82,< 3.82,4.31,–
C=C(C)[C@@H]1CC[C@]2(C(=O)O)CC[C@]3(C)[C@H](CC[C@@H]4[C@@]5(C)CC[C@H](OC(=O)/C=C/C)C(C)(C)[C@@H]5CC[C@]43C)[C@@H]12,2.5,4.32,4.72,< 3.82,< 3.82,–,–
C=C(C)[C@@H]1CC[C@]2(C(=O)O)CC[C@]3(C)[C@H](CC[C@@H]4[C@@]5(C)CC[C@H](OS(=O)(=O)O)C(C)(C)[C@@H]5CC[C@]43C)[C@@H]12,1.7,4.46,4.70,< 3.82,< 3.82,–,4.43
C=C(C)[C@@H]1CC[C@]2(C(=O)OCC(=O)OC)CC[C@]3(C)[C@H](CC[C@@H]4[C@@]5(C)CC[C@H](O)C(C)(C)[C@@H]5CC[C@]43C)[C@@H]12,1.5,4.59,4.77,< 3.82,< 3.82,–,–
C=C(C)[C@@H]1CC[C@]2(C(=O)O)CC[C@]3(C)[C@H](CC[C@@H]4[C@@]5(C)CC[C@H](OC(=O)c6ccccc6)C(C)(C)[C@@H]5CC[C@]43C)[C@@H]12,1,4.82,4.82,< 3.82,< 3.82,–,4.13
C=C(C)[C@@H]1CC[C@]2(C(=O)O)CC[C@]3(C)[C@H](CC[C@@H]4[C@@]5(C)CC[C@H](O)C(C)(C)[C@@H]5CC[C@]43C)[C@@H]12 [BETULINIC ACID],–,–,5.85,< 3.82,< 3.82,–,–
C=C(C)[C@@H]1CC[C@]2(CO)CC[C@]3(C)[C@H](CC[C@@H]4[C@@]5(C)CC[C@H](O)C(C)(C)[C@@H]5CC[C@]43C)[C@@H]12 [BETULIN],1.9,4.35,4.64,< 3.82,< 3.82,–,–
CC(C)[C@@H]1CC[C@]2(C(=O)O)CC[C@]3(C)C(CCC4[C@@]5(C)CC[C@H](O)C(C)(C)C5CC[C@]43C)C12 (stereo partly drawn) [DIHYDROBETULINIC ACID],14,–,6.05,< 3.82,< 3.82,4.34,–
CC(=O)[C@@H]1CC[C@]2(C(=O)O)CC[C@]3(C)[C@H](CC[C@@H]4[C@@]5(C)CC[C@H](O)C(C)(C)[C@@H]5CC[C@]43C)[C@@H]12 [PLATANIC ACID],13,4.05,5.19,< 3.82,< 3.82,–,–
Cc1cn([C@H]2C[C@H](N=[N+]=[N-])[C@@H](CO)O2)c(=O)[nH]c1=O [ZIDOVUDINE],–,–,–,< 3.82,< 3.82,–,–
